ChEMBL document CHEMBL4196170, “Cytotoxic p-Terphenyls from the Endolichenic Fungus Floricola striata” (J Nat Prod, 2018)
Where a name gives a salt, the structure may show the parent alone. The source made the active and inactive calls. The calls are words filed in the database; no cut-off is given here.

Columns and labels:
A549 = assay: Cytotoxicity against human A549 cells after 48 hrs by MTT assay; assay type: functional, cell-based; conditions: A549, 48 h
Method in brief: (§1)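 Cells seeded at 5000−10 000 per well, preincubated 12 h at 37 °C, 5% CO2, then exposed to a range of concentrations for 48 h. MTT added, absorbance read at 570 nm after 4 h; percent growth inhibition used to derive IC50. Adriamycin as positive control.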

MCF7 [1] = assay: Cytotoxicity against human MCF7 cells after 48 hrs by MTT assay; assay type: functional, cell-based; conditions: MCF7, 48 h; method in brief: as §1
A2780 = assay: Cytotoxicity against human A2780 cells after 48 hrs by MTT assay; assay type: functional, cell-based; conditions: A2780, 48 h; method in brief: as §1
Homo sapiens [2] = species: Homo sapiens; conditions: 10 ug/ml
MCF7 [3] = assay: Increase in adriamycin accumulation in human MCF7 cells at 10 ug/ml after 1 hr by flow cytometry; assay type: functional, cell-based
Method in brief: (§2)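 4 × 10^5 MCF-7 or MCF-7/ADR cells incubated 1 h at 37 °C with 10.0 μM adriamycin alone or with modulator (5, 10, 20 μM) or verapamil (10 μg/mL); washed twice in ice-cold PBS. Adriamycin accumulation (%) by flow cytometry relative to untreated cells. Mean ± SD, three independent experiments.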

Homo sapiens [4] = species: Homo sapiens; assay: Inhibition of P-gp in human MCF7/ADR cells assessed as increase in intracellular Rh123 accumulation by measuring increase in fluorescence intensity after 24 hrs by fluorescence microscopic analysis; assay type: cell-based
Method in brief: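 Rh123 (5 μM)-exposed MCF-7/ADR cells, untreated or treated with modulator (10 μM) or verapamil (10 μg/mL), photographed by fluorescence microscopy after 24 h.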

Homo sapiens [5] = species: Homo sapiens; assay: Inhibition of P-gp in human MCF7/ADR cells assessed as increase in intracellular Rh123 accumulation after 1 hr by flow cytometry; assay type: cell-based
Method in brief: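 Exponentially growing MCF-7/ADR cells (3 × 10^5/mL) loaded with Rh123 (5 μM) with or without modulator (5, 10, 20 μM) or verapamil (10 μg/mL), 1 h at 37 °C. Rh123 accumulation (%) by flow cytometry, excitation 488 nm, emission through 530 nm filter; untreated cells as negative control. Mean ± SD of three independent experiments.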

Homo sapiens [6] = species: Homo sapiens; assay: Inhibition of P-gp in human MCF7/ADR cells assessed as potentiation of adriamycin-induced cytotoxicity by measuring fold reduction in adriamycin IC50 at 10 uM after 48 hrs by MTT assay relative to adriamycin alone; assay type: cell-based
Method in brief: (§3)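 MCF-7/ADR (ADM-selected, P-gp-overexpressing) and MCF-7 cells given graded adriamycin with or without modulator (5 or 10 μM) or verapamil 10 μg/mL for 48 h; MTT read at 570 nm. Reversal fold from adriamycin IC50 alone versus IC50 in combination.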

NCI/ADR-RES = assay: Cytotoxicity against human MCF7/ADR cells after 48 hrs by MTT assay; assay type: functional, cell-based
Method in brief: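 MTT format as for parental lines: 48 h exposure to various concentrations in ADM-selected P-gp-overexpressing MCF-7/ADR cells, absorbance at 570 nm after 4 h MTT, IC50 from percent growth inhibition.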

Homo sapiens [7] = species: Homo sapiens; assay: Inhibition of P-gp in human MCF7/ADR cells assessed as potentiation of adriamycin-induced cytotoxicity by measuring fold reduction in adriamycin IC50 at 5 uM after 48 hrs by MTT assay relative to adriamycin alone; assay type: cell-based; method in brief: as §3
MCF7 [8] = assay: Increase in adriamycin accumulation in human MCF7 cells at 20 uM after 1 hr by flow cytometry; assay type: functional, cell-based; method in brief: as §2
Homo sapiens [9] = species: Homo sapiens; assay: Inhibition of P-gp in human MCF7/ADR cells assessed as increase in intracellular accumulation of adriamycin after 1 hr by flow cytometry; assay type: cell-based; method in brief: as §2
Homo sapiens [10] = species: Homo sapiens; assay: Inhibition of P-gp in human MCF7/ADR cells assessed as increase in intracellular accumulation of adriamycin by measuring increase in fluorescence intensity at 10 uM after 24 hrs by fluorescence microscopic analysis; assay type: cell-based
Method in brief: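 MCF-7/ADR cells imaged by fluorescence microscopy for adriamycin fluorescence after 24 h incubation with or without modulator (10 μM) or verapamil (10 μg/mL); untreated cells as negative control.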

SMILES	IC50 (A549) [µM]	IC50 (MCF7 [1]) [µM]	IC50 (A2780) [µM]	also measured
COc1cc(-c2ccccc2)c(O)c2oc3ccc(O)cc3c12	> 40	13.4	25.1	–
COc1cc(-c2ccc(O)cc2)c(O)c2oc3ccccc3c12	> 40	17.5	40.1	–
COC1=C(c2ccccc2O)C(=O)C=C(c2ccc(O)cc2)C1=O	> 40	16.7	8.6	–
COc1cc(-c2ccc(O)cc2)c(O)c2oc3cc(O)ccc3c12	27.8	11.7	14.9	–
COc1ccc(CCN(C)CCCC(C#N)(c2ccc(OC)c(OC)c2)C(C)C)cc1OC (configuration not stated)	–	–	–	inhibition (Homo sapiens [2]): Active; Activity (MCF7 [3]): inactive; inhibition (Homo sapiens [4]): Dose-dependent effect; inhibition (Homo sapiens [5]): Dose-dependent effect
COc1ccc(-c2cc(OC)c(-c3ccccc3)c(OC)c2O)cc1	12.5	38.5	> 40	–
COc1ccc(-c2c(O)cc(-c3ccccc3)c(OC)c2OC)cc1	> 40	> 40	> 40	–
COc1cc(-c2ccc(O)cc2)c(O)c2oc3ccc(O)cc3c12	> 40	17.9	21.4	–
COc1ccc(-c2cc(OC)c(-c3ccccc3O)c(OC)c2OC)cc1	> 40	> 40	> 40	–
COC1=C(c2ccc(OC)cc2)C(=O)C=C(c2ccccc2)C1=O	40.1	19.9	3.4	fold change (FC) (Homo sapiens [6]): 39.1; IC50 (NCI/ADR-RES): 23.5 µM; inhibition (Homo sapiens [4]): Dose-dependent effect; fold change (FC) (Homo sapiens [7]): 1.3; inhibition (Homo sapiens [5]): Dose-dependent effect; Activity (MCF7 [8]): inactive; inhibition (Homo sapiens [9]): Dose-dependent effect; inhibition (Homo sapiens [10]): Active
O=C1C[C@@](O)(c2ccccc2)[C@H](O)c2oc3ccc(O)cc3c21	> 40	> 40	> 40	–
COc1cccc2c1C(=O)c1c(O)c3c(c(O)c1C2=O)C[C@@](O)(C(=O)CO)C[C@@H]3O[C@H]1C[C@H](N)[C@H](O)[C@H](C)O1 [DOXORUBICIN HYDROCHLORIDE]	1.3	–	0.5	–
COc1ccc(-c2c(OC)cc(-c3ccccc3)c(OC)c2OC)cc1	> 40	> 40	> 40	–
